Experimental data from different studies.
Each line is one published result; the experiments were not run side by side.
Read-out: cell growth or viability

| Compound | cell line | technique | time | notes | IC50 |
| --- | --- | --- | --- | --- | --- |
| O=C1Nc2ccccc2/C1=N/N=C/c1cccc([N+](=O)[O-])c1 | HUVEC | MTT | 24 h |  | 221 µg/mL |
| CN(C)C(=O)c1cc2cnc(Nc3ccc(-c4ccc5c(=O)cc(N6CCOCC6)oc5c4)cc3)nc2n1C1CCCC1 | Kelly | ATP luminescence | 72 h |  | 0.19 µM |
| NNc1nc2ccc(Br)cc2c(=O)n1-c1ccc(F)cc1 | NIH3T3 | MTT | 48 h |  | > 200 µM |
| CC(=O)O[C@H]1[C@H](OC(C)=O)[C@@H](Nc2cc3cccnc3c3ncccc23)OC[C@@H]1OC(C)=O | HFF-1 | MTT | 48 h | dark | 14 µM |
| COc1cc(C(=O)c2nc(-c3ccnc4[nH]ccc34)c[nH]2)cc(OC)c1OC | PC-3 | MTS | 72 h |  | 0.0301 µM |
| CN(C)C(=O)Nc1nc2c(Cl)cc(Cl)cc2c(=O)n1-c1ccccc1 | NIH3T3 | MTT | 48 h |  | 38.2 µM |
| COc1cc(C(=O)c2nc(-c3cccc4[nH]ccc34)c(C)[nH]2)cc(OC)c1OC | PC-3 | MTS | 72 h |  | 0.0192 µM |
| Cc1c(C)c2c(c(C)c1O)CCC(C)(COc1ccc(CC3SC(=O)NC3=O)cc1)O2 (stereo not drawn) | NIH3T3 |  | 96 h | 3D culture | 246 µM |
| COc1ccccc1/C=N/N=C1\C(=O)Nc2ccccc21 | HUVEC | MTT | 24 h |  | 235 µg/mL |
| CC1=CC(=O)C(C(C)C)=CC1=O | U-251 | SRB | 48 h |  | 36.9 µM |
| CCOc1cc2ncc(C#N)c(Nc3ccc(OCc4ccccn4)c(Cl)c3)c2cc1NC(=O)/C=C/CN(C)C | NCI-H2170 | ATP luminescence |  |  | 0.0057 µM |
| NNc1nc2c(Cl)cc(Cl)cc2c(=O)n1-c1ccc(Cl)cc1 | NIH3T3 | MTT | 48 h |  | 48.6 µM |
| Cc1cc(Nc2ncnc3ccc(NC4=NC(C)(C)CO4)cc23)ccc1Oc1ccn2ncnc2c1 | NCI-H2170 | ATP luminescence |  |  | 0.088 µM |
| CC(=O)Nc1ccc(O)cc1 | NIH3T3 |  | 96 h | 3D culture | 277 µM |
| O=C(NO)Nc1nc2ccc(Br)cc2c(=O)n1-c1ccccc1 | NIH3T3 | MTT | 48 h |  | 122 µM |
